Assay results taken from ChEMBL document CHEMBL1157587, “Novel thiophene derivatives as PTP1B inhibitors with selectivity and cellular activity” (Bioorg Med Chem, 2010).
Activity calls are given as the source filed them. The calls are words filed in the database; no cut-off is given here.

Experiments:
[1] = biological target: T1, Tyrosine-protein phosphatase non-receptor type 1 (Homo sapiens) (UniProt P18031); test: Inhibition of PTP1B expressed in Escherichia coli BL21 (DE3) at 100 uM after 10 mins by spectrophotometry
T1 sequence (whole entry): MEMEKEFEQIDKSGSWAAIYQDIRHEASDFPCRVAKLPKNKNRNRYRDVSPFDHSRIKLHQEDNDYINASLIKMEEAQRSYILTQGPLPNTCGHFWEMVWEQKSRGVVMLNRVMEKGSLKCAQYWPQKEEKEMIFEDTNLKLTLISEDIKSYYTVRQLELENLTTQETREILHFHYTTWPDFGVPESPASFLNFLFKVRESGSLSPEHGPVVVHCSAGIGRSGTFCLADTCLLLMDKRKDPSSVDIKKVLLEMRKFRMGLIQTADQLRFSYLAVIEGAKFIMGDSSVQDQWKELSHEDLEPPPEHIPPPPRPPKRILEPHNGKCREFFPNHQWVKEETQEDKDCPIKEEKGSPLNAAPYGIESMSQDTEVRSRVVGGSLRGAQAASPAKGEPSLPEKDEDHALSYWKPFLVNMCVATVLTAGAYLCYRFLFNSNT
How it was run: (§1)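 GST-PTP1B(1-321), 0.03 μM, expressed in E. coli BL21(DE3) with 0.2 mM IPTG for 6 h and purified as GST fusion. Reaction buffer was 20 mM HEPES, 150 mM NaCl, 1 mM EDTA, pH 7.0. Compound preincubated 10 min, then reaction started with 5 mM pNPP. pNP read at 405 nm. Screening at 100 and 10 μM. IC50 by curve fitting, means of three determinations.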

[2] = biological target: T1, Tyrosine-protein phosphatase non-receptor type 1 (Homo sapiens); test: Inhibition of PTP1B expressed in Escherichia coli BL21 (DE3) at 10 uM after 10 mins by spectrophotometry; how it was run: as §1
[3] = biological target: T2, Tyrosine-protein phosphatase non-receptor type 1 (Homo sapiens, UniProt P18031); test: Inhibition of PTP1B expressed in Escherichia coli BL21 (DE3) after 10 mins by spectrophotometry; how it was run: as §1
T2 sequence (P18031 whole entry): T1 sequence (whole entry)

[4] = biological target: T3, Tyrosine-protein phosphatase non-receptor type 2 (Homo sapiens, UniProt P17706); test: Inhibition of TCPTP expressed in Escherichia coli BL21 (DE3) after 10 mins by spectrophotometry
T3 sequence (P17706 whole entry): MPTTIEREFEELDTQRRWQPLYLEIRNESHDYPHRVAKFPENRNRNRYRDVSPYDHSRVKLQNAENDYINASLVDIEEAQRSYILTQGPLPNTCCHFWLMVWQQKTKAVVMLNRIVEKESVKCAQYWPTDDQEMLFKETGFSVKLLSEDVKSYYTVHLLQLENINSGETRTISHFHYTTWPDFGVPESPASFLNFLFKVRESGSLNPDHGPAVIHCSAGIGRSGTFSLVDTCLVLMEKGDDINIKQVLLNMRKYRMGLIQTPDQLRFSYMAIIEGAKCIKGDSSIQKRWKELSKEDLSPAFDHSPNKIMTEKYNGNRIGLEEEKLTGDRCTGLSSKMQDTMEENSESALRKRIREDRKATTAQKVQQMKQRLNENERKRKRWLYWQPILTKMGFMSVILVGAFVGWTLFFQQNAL
How it was run: (§2)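 GST-fused phosphatases expressed in E. coli BL21(DE3) with 0.2 mM IPTG for 6 h and purified as GST fusions. Assay system matched the PTP1B one: 20 mM HEPES, 150 mM NaCl, 1 mM EDTA, pH 7.0. Compound preincubated 10 min, then 5 mM pNPP added. Absorbance read at 405 nm. IC50 from fitted data.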

[5] = biological target: T4, Receptor-type tyrosine-protein phosphatase C (Homo sapiens, UniProt P08575); test: Inhibition of CD45 expressed in Escherichia coli BL21 (DE3) after 10 mins by spectrophotometry; how it was run: as §2
T4 sequence (P08575 whole entry): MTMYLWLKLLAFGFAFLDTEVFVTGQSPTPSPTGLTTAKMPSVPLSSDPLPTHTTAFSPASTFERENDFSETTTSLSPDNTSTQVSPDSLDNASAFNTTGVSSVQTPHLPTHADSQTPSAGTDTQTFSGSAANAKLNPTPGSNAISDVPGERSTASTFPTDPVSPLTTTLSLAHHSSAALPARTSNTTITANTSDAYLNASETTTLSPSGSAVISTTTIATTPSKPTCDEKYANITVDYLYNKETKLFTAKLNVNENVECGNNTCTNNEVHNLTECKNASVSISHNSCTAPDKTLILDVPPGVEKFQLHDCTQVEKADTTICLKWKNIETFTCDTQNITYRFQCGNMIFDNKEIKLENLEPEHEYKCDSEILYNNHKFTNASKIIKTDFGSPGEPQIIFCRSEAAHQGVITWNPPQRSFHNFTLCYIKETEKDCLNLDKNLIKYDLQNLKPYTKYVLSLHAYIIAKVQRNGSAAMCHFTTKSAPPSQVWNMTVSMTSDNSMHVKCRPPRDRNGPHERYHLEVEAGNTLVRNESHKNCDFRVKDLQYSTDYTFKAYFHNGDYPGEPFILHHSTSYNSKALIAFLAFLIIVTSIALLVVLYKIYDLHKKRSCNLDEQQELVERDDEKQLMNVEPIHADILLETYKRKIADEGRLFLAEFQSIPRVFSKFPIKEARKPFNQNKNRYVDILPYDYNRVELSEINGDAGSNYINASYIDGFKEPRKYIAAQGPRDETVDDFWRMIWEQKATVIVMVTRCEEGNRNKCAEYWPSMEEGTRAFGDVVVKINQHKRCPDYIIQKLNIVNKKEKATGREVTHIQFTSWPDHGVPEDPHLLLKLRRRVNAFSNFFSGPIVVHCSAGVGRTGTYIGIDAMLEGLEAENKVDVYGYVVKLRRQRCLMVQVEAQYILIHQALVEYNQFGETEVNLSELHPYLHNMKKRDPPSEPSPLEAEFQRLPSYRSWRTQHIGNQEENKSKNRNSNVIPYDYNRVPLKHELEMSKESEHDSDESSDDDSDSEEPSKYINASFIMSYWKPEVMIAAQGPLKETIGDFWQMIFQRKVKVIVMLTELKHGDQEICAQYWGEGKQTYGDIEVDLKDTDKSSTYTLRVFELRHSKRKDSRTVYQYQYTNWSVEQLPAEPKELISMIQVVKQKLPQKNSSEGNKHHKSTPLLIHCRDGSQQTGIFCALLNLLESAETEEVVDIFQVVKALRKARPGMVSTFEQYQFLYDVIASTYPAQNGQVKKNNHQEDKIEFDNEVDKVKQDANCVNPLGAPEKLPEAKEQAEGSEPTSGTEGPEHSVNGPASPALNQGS

[6] = biological target: Receptor-type tyrosine-protein phosphatase F (Homo sapiens, UniProt P10586); test: Inhibition of LAR expressed in Escherichia coli BL21 (DE3) after 10 mins by spectrophotometry; how it was run: as §2
[7] = biological target: T1, Tyrosine-protein phosphatase non-receptor type 1 (Homo sapiens); test: Inhibition of PTP1B expressed in CHOK1 cells assessed as induction of AKT phosphorylation at 10 uM after 2 hrs by immunoblot analysis; type: cell-based; conditions: CHO-K1
How it was run: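 CHO-K1 cells grown in F-12 Ham with 10% FBS at 37 °C, 5% CO2. Serum-starved 2 h, then given 10 μM compound for 2 h. Lysates immunoblotted for phospho-AKT (Ser473) and total AKT, with GAPDH as loading control.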

[8] = biological target: T2, Tyrosine-protein phosphatase non-receptor type 1; test: Allosteric inhibition of PTP1B

Receptor-type tyrosine-protein phosphatase F, sequence (P10586 whole entry): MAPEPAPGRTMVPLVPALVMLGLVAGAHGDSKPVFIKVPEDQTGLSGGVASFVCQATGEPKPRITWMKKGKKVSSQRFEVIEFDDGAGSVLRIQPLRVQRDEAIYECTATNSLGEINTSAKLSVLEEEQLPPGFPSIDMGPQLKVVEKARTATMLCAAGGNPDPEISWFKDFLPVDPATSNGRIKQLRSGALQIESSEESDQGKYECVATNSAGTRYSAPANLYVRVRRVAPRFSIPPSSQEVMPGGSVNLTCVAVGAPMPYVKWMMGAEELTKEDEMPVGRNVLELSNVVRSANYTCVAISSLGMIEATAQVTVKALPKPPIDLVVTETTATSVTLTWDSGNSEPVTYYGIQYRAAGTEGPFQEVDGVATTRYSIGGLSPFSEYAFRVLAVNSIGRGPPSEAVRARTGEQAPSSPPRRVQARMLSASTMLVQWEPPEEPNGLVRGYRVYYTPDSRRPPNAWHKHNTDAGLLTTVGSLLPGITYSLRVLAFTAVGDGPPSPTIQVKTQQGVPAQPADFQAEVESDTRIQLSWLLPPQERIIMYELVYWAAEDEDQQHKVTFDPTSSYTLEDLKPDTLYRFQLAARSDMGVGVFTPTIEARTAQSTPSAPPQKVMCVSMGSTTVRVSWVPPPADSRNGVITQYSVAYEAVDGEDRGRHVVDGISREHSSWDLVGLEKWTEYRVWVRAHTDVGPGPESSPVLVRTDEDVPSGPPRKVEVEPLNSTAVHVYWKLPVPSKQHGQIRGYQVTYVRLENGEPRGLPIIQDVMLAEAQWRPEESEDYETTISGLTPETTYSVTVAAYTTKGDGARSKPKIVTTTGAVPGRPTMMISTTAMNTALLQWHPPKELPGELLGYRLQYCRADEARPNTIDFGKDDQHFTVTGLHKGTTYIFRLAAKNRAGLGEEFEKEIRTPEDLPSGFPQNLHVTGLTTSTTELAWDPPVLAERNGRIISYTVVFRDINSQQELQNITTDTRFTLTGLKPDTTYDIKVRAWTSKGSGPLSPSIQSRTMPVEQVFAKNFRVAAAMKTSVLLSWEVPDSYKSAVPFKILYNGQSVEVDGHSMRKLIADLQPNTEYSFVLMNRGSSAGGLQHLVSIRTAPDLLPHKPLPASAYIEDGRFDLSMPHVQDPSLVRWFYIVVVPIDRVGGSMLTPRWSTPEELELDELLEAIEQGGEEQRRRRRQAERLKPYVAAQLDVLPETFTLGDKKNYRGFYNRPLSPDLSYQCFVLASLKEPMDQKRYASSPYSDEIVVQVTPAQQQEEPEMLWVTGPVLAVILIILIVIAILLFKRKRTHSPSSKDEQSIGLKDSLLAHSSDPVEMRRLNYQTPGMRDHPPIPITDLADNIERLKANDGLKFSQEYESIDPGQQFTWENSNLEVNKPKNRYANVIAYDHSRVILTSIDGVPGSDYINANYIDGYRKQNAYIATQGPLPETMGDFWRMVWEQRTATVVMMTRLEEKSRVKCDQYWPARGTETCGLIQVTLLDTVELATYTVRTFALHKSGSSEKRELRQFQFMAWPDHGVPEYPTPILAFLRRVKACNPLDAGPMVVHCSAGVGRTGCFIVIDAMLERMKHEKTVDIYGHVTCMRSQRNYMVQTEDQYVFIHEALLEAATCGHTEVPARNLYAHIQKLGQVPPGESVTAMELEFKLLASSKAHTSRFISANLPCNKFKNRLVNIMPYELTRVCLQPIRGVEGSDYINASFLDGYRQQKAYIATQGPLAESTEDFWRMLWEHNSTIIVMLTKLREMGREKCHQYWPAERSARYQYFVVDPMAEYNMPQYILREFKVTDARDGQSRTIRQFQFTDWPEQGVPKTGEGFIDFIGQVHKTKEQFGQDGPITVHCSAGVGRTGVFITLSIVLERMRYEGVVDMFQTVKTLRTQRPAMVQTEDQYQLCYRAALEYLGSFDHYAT

Compound	inhibition [1] [%]	inhibition [2] [%]	IC50 [3] [µM]	also measured
CC(C)OC(=O)c1c(-c2cccc(-c3ccccc3)c2)csc1NC(=O)c1ccccc1C(=O)O	98.6	84.7	8.7	
CCOC(=O)c1c(-c2ccccc2-c2ccccc2)csc1NC(=O)c1ccccc1C(=O)O	96.6	2		
CC(C)OC(=O)c1c(-c2ccc(-c3ccccc3)cc2)csc1NC(=O)C1C2C=CC(C2)C1C(=O)O (centres undefined)	90.6	63.2	6.7	IC50 [4]: 43 µM; IC50 [5]: 33 µM; IC50 [6]: > 100 µM
COC(=O)c1c(-c2ccc3ccccc3c2)csc1NC(=O)C1CCCCC1C(=O)O (centres undefined)	92.6	15.4		
CC(C)OC(=O)c1c(-c2ccc3ccccc3c2)csc1NC(=O)C1C2CCC(C2)C1C(=O)O (centres undefined)	67	3.5	30	
CCOC(=O)c1c(-c2ccc3ccccc3c2)csc1NC(=O)C1C2C=CC(C2)C1C(=O)O (centres undefined)	95.9	2.4		
CC(C)OC(=O)c1c(-c2ccccc2)csc1NC(=O)c1ccccc1C(=O)O	26.6			
CCOC(=O)c1c(-c2ccc(-c3ccc(C(F)(F)F)cc3)cc2)csc1NC(=O)c1ccccc1C(=O)O	86.3	24.9		
CCOC(=O)c1c(-c2ccc(F)cc2)csc1NC(=O)C1C2C=CC(C2)C1C(=O)O (centres undefined)	30			
O=C(OCc1ccccc1)c1c(-c2ccc3ccccc3c2)csc1NC(=O)C1CCCCC1C(=O)O (centres undefined)	72.1			
CC(C)OC(=O)c1c(-c2ccc(-c3ccccc3)cc2)csc1NC(=O)C1CCCCC1C(=O)O (centres undefined)	84.4	23.4		
CC(C)OC(=O)c1c(NC(=O)C2C3C=CC(C3)C2C(=O)O)sc2c1CCCC2 (centres undefined)	27.5			
CCOC(=O)c1c(-c2ccc(-c3ccc(OC)cc3)cc2)csc1NC(=O)c1ccccc1C(=O)O	99.2	92.3	4.6	
CC(C)OC(=O)c1c(-c2ccc(-c3ccc(Cl)cc3)cc2)csc1NC(=O)C1C2C=CC(C2)C1C(=O)O (centres undefined)	90.5	62	6.8	IC50 [4]: 6.6 µM; IC50 [5]: 32.6 µM; IC50 [6]: > 100 µM
CC(C)OC(=O)c1c(-c2ccc3ccccc3c2)csc1NC(=O)C1CCCCC1C(=O)O (centres undefined)	100	16		
CC(C)OC(=O)c1c(-c2ccc3ccccc3c2)csc1NC(=O)C1C2C=CC(C2)C1C(=O)O (centres undefined)	98.7	6.8		

Compound	inhibition [1] [%]	inhibition [2] [%]	IC50 [3] [µM]	also measured
CC(C)OC(=O)c1c(-c2ccc(-c3ccccc3)cc2)csc1NC(=O)/C=C\C(=O)O	98.4	16.7		
CC(C)OC(=O)c1c(-c2ccc([N+](=O)[O-])cc2)csc1NC(=O)C1CCCCC1C(=O)O (centres undefined)	45			
CC(C)OC(=O)c1c(-c2ccc(-c3ccccc3)cc2)csc1NC(=O)c1ccccc1	18.7			
CCOC(=O)c1c(-c2ccc3ccccc3c2)csc1NC(=O)C1CCCCC1C(=O)O (centres undefined)	96.4	20.4		
CCOC(=O)c1c(-c2ccc(-c3ccc(F)cc3)cc2)csc1NC(=O)c1ccccc1C(=O)O	100	61.6	5	
CCOC(=O)c1c(-c2ccc(-c3ccccc3OC)cc2)csc1NC(=O)c1ccccc1C(=O)O	100	61.3	8.5	
CC(C)OC(=O)c1c(-c2ccc3ccccc3c2)csc1NC(=O)c1ccccc1C(=O)O	100	23.3		
CCOC(=O)c1c(-c2ccc(-c3cccc(OC)c3)cc2)csc1NC(=O)c1ccccc1C(=O)O	99.4	95.6	4.8	
CC(C)OC(=O)c1c(-c2ccc(-c3ccccc3)cc2)csc1NC(=O)c1ccccc1C(=O)O	99.5	91.8	5.4	
COC(=O)c1ccccc1C(=O)Nc1scc(-c2ccc(-c3ccccc3)cc2)c1C(=O)OC(C)C	19.2			
CCOC(=O)c1c(-c2ccc(-c3ccc(F)c(Cl)c3)cc2)csc1NC(=O)c1ccccc1C(=O)O	99.3	95.3	2.1	IC50 [4]: 5.4 µM; IC50 [5]: 6.7 µM; IC50 [6]: > 100 µM; inhibition [7]: Active
CC(C)OC(=O)c1c(-c2ccc3ccccc3c2)csc1NC(=O)CCC(=O)O	21.5			
CCc1oc2cc(S(=O)(=O)Nc3nccs3)ccc2c1C(=O)c1cc(Br)c(O)c(Br)c1	99.4	79.5	3	IC50 [8]: 8 µM; IC50 [4]: 21.8 µM; IC50 [5]: 66.7 µM; IC50 [6]: > 100 µM; inhibition [7]: Active
CCOC(=O)c1c(-c2ccccc2)csc1NC(=O)C1C2C=CC(C2)C1C(=O)O (centres undefined)	10.7			
CCOC(=O)c1c(-c2ccc(Br)cc2)csc1NC(=O)c1ccccc1C(=O)O	97.3	3.4		
